Values after ≈ are worked out from the molar mass of the structure shown.
Assays:
Assay type in all cases: functional
[1] = tested on: Mycoplasmoides gallisepticum; test: The anti-mycoplasmal activity was determined against Mycoplasma gallisepticum K514 with the addition of copper (40 uM CuSO4)
In short: (§1)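 Broth-dilution MIC in modified Adler medium at pH 8.0, with heat-inactivated horse serum, benzylpenicillin and phenol red. CuSO4 was added to a final 40 μM. Compounds were in DMSO (final 1.25%) and tested in serial 2-fold dilutions, in duplicate, up to 100 μM. Each tube (3 mL) received 1 mL of fresh culture (A660 0.22, pH 6.8) and was incubated at 37 °C for 24 h. MIC was the lowest concentration without indicator color change.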

[2] = tested on: Mycoplasmoides gallisepticum; test: The anti-mycoplasmal activity was determined against Mycoplasma gallisepticum K514 without the addition of copper
In short: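 No copper was added; the medium's copper was below 3 μM. The medium was modified Adler at pH 8.0, with horse serum, benzylpenicillin and phenol red. Compounds were in DMSO (final 1.25%) and tested in serial 2-fold duplicate dilutions up to 100 μM. Each tube held 3 mL of medium plus 1 mL of fresh culture (A660 0.22) and was incubated at 37 °C for 24 h. MIC was the lowest concentration preventing phenol red color change.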

[3] = tested on: Mycoplasmoides gallisepticum; test: The anti-mycoplasmal activity against Mycoplasma gallisepticum K514 with the addition of copper at 40 uM CuSO4; in short: as §1

Row | Compound | MIC [1] [µM] | MIC [2] [µM] | MIC [3] [µM]
1 | CUPRIC SULFATE | – | 700 | –
2 | COc1ccc(C(=N)Nc2nc(-c3ccccn3)cc3ccccc23)cc1 | 0.104 (≈ 0.0369 µg/mL) | 0.78 (≈ 0.276 µg/mL) | –
3 | N=C(Nc1nc(-c2ccccn2)cc2ccccc12)c1ccc(Cl)cc1 | 0.195 (≈ 0.07 µg/mL) | 6.25 (≈ 2.24 µg/mL) | –
4 | Nc1nc(-c2ccccn2)cc2ccccc12 | – | 452 (≈ 100 µg/mL) | 0.45 (≈ 0.0996 µg/mL)
5 | N=C(Nc1nc(-c2ccccn2)cc2ccccc12)c1ccc(Cl)c(Cl)c1 | 0.78 (≈ 0.307 µg/mL) | > 10 | –
6 | Cc1cccc(C(=N)Nc2nc(-c3ccccn3)cc3ccccc23)c1 | 0.0488 (≈ 0.0165 µg/mL) | 0.78 (≈ 0.264 µg/mL) | –
7 | COc1cccc(C(=N)Nc2nc(-c3ccccn3)cc3ccccc23)c1 | 0.078 (≈ 0.0276 µg/mL) | 1.56 (≈ 0.553 µg/mL) | –
8 | Cc1cc(C(=N)Nc2nc(-c3ccccn3)cc3ccccc23)ccn1 | 0.065 (≈ 0.0221 µg/mL) | 0.39 (≈ 0.132 µg/mL) | –
9 | N=C(Nc1nc(-c2ccccn2)cc2ccccc12)c1cccc(Cl)c1 | 0.195 (≈ 0.07 µg/mL) | 6.25 (≈ 2.24 µg/mL) | –
10 | N=C(Nc1ccccn1)c1ccccn1 | – | > 500 | 250 (≈ 49.6 µg/mL)
11 | Cc1ccc(C(=N)Nc2nc(-c3ccccn3)cc3ccccc23)cc1 | 0.0683 (≈ 0.0231 µg/mL) | 0.78 (≈ 0.264 µg/mL) | –
12 | N=C(Nc1nc(-c2ccccn2)cc2ccccc12)c1ccccn1 | 0.0325 (≈ 0.0106 µg/mL) | 0.39 (≈ 0.127 µg/mL) | –
13 | Cc1cccc2c(NC(=N)c3ccccn3)nc(-c3ccccc3)cc12 | > 100 | > 100 | –

Now from value to compound:

Row | MIC [1] [µM] | MIC [2] [µM] | MIC [3] [µM] | Compound
14 | 0.0634 (≈ 0.0206 µg/mL) | 0.195 (≈ 0.0633 µg/mL) | – | N=C(Nc1nc(-c2ccccn2)cc2ccccc12)c1ccccc1
15 | 0.039 (≈ 0.0127 µg/mL) | 0.39 (≈ 0.127 µg/mL) | – | N=C(Nc1nc(-c2ccccn2)cc2ccccc12)c1ccncc1
16 | 0.1 (≈ 0.0916 µg/mL) | 0.1 (≈ 0.0916 µg/mL) | – | CC[C@H]1OC(=O)C[C@@H](O)[C@H](C)[C@@H](O[C@@H]2O[C@H](C)[C@@H](O[C@H]3C[C@@](C)(O)[C@@H](O)[C@H](C)O3)[C@H](N(C)C)[C@H]2O)[C@@H](CC=O)C[C@@H](C)C(=O)/C=C/C(C)=C/[C@@H]1CO[C@@H]1O[C@H](C)[C@@H](O)[C@@H](OC)[C@H]1OC [TYLOSIN]
17 | – | 0.195 (≈ 0.0691 µg/mL) | 0.0455 (≈ 0.0161 µg/mL) | Cc1cc(C)nc(C(=N)Nc2nc(-c3ccccn3)cc3ccccc23)n1
18 | 0.065 (≈ 0.0221 µg/mL) | 0.39 (≈ 0.132 µg/mL) | – | Cc1cccc(C(=N)Nc2nc(-c3ccccn3)cc3ccccc23)n1
19 | 0.039 (≈ 0.0127 µg/mL) | 0.195 (≈ 0.0636 µg/mL) | – | N=C(Nc1nc(-c2ccccn2)cc2ccccc12)c1cnccn1
20 | 0.0325 (≈ 0.0106 µg/mL) | 0.195 (≈ 0.0636 µg/mL) | – | N=C(Nc1nc(-c2ccccn2)cc2ccccc12)c1ncccn1

— ChEMBL document CHEMBL1124405, “Synthesis and copper-dependent antimycoplasmal activity of 1-amino-3-(2-pyridyl)isoquinoline derivatives. 2. Amidines” (1989)
